In the library only some 1.9% were active in any assay of this set; here they are far more common.
HDAC3 inh – blocks human histone deacetylase 3; 320,000 compounds, 0.15% hits; O15379; recombinant HDAC3, fluorogenic peptide/trypsin coupled, fluorescence; inhibition, % at 8.3 µM; in the data active = inhibition above about 26%, passing the limit was not always enough; inconclusive = no clear call, values can overlap the other calls
LANA-H2B inh – blocks KSHV LANA binding to histone H2A/H2B. Q9QR71. cell-free LANA-H2A/H2B peptide, fluorescence polarization. inhibition, % (concentration not given with the values). 320,000 compounds, 0.6% hits; in the data active = inhibition mostly above about 10%, no sharp cut-off; inactive = mostly below about 6.7%
CaV13 FRET inh – Disruptors of the CACNA1D IQ motif to Ca2+-dependent inactivation inhibitor domain association, primary screening, Förster resonance energy transfer in intact living …; HEK cells, CFP/YFP FRET ICDI-IQ, plate reader, 10 min; percent FRET-ratio fall versus neutral wells; inhibition, % at 12.3 µM; 340,000 compounds, 0.098% hits;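 active = mean replicate inhibition of at least 30% and at least 1% of replicates passing that level; inconclusive = only one of the two criteria is met; inactive = neither criterion is met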;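 also: 0% = median of the neutral control wells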
Runt-CBFb FRET – inhibitors of human RUNX1 Runt domain binding to CBFb; Q01196+Q13951; Cerulean-Runt/Venus-CBFb FRET ratio 530/480, 1 h; inhibition, % at 20 µM; 220,000 compounds, 0.46% hits; AID 1496;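 active = inhibition over about 50% at 20 µM in the single-dose screen, limit read from the data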;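 also: 0% = DMSO wells and 100% = excess unlabeled CBFb competitor control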
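Assay system: Cerulean-Runt domain fusion protein, energy donor; Signal: fluorescence energy transfer, 422 nm excitation, 530/480 nm emission; Timing: 1 h compound exposure, room temperature; Control set: unlabeled CBFb; Medium: Tris buffer pH 7.5 with salts and BSA; Compound: single test concentration of 20 µM, 1% DMSO final; Probe or stimulus: Venus-CBFb 100 nM.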
RanGTP-Imp inh – disruptors of Ran-importin-beta complex formation – biochemical, FRET, CFP-Ran, YFP-importin-beta, homogeneous, primary screen; cell-free CFP-Ran/YFP-importin-beta FRET ratio; inhibition, % (concentration not given with the values); 300,000 compounds, 1.1% hits;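 active = more than half of the replicate wells show a fall in the fluorescence ratio signal beyond about 16%, limit read from the data, passing the limit was not always enough; inconclusive = exactly half of the replicate wells pass the set limit; inactive = fewer than half of replicates pass the limit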;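 also: 0% = DMSO wells and 100% = Ran loaded with GDP instead of GTP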
Runt-SMMHC FRET – blocks binding of human RUNX1 Runt domain to CBFb-SMMHC; Q01196+Q13951; Cerulean-Runt/Venus-CBFb-SMMHC FRET ratio 530/480, 1 h; inhibition, % at 20 µM; 220,000 compounds, 0.74% hits; AID 1434;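 active = mean inhibition across duplicate retests at 20 µM reaching about 50%, limit read from the data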;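 also: 0% = DMSO wells and 100% = wells with excess untagged CBFb-SMMHC; inhibitors lower the FRET ratio by blocking Runt binding to CBFb-SMMHC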
* = called active by the depositor; i = inactive; ? = inconclusive; . = not tested or not shown; + = active, no number.

SMILES | HDAC3 inh | LANA-H2B inh | CaV13 FRET inh | Runt-CBFb FRET | RanGTP-Imp inh | Runt-SMMHC FRET
O=C(Nc1ccccc1C(=O)N/N=C/c1ccco1)c1ccc(F)cc1 | 8.4 | 2.1 | -6.0 | 1.8 | -0.5 | -2.2
O=C1NC(c2ccccn2)Nc2sc3c(c21)CCC3 (stereo not given) | 5.4 | -4.7 | -3.6 | 6.4 | -2.0 | -3.1
CCN(C[C@H]1N[C@@](CC)(C(=O)OC)[C@H]2C(=O)N(Cc3ccccc3)C(=O)[C@@H]12)C(=O)Nc1ccc(OC)cc1 | 2.0 | i | -7.9 | . | . | .
CN1CCc2c(sc3c2C(=O)NC(c2ccccc2)N3)C1 (stereo not given) | -17.6 | 1.1 | 2.2 | 106.2* | 5.2 | 76.0*
Cc1ccc2nc3c(cc(C(=O)NC4CCCC4)c(=N)n3C3CCCCC3)c(=O)n2c1 | -33.6 | 2.3 | 13.6 | . | 182.3* | .
O=C(COc1coc(CN2CCN(c3ccccc3F)CC2)cc1=O)NC1CCCCC1 | -9.5 | 0.7 | -6.2 | . | -5.3 | .
CCC(Sc1nc(N)c(NC(=O)c2ccc(OC)cc2)c(=O)[nH]1)C(=O)O (stereo not given) | 1.5 | 1.5 | 66.7* | 1.6 | 4.6 | -1.1
Cc1cccc2c1-c1sc(C(=O)Nc3nccs3)cc1CO2 | 2.2 | 0.9 | -4.9 | -20.4 | 22.3* | 24.7
OC(CNCc1ccccc1)COCc1ccc(Cl)cc1 (stereo not given) | -4.9 | 2.6 | -4.1 | 1.8 | -1.1 | -0.1
O=C1C2C3C=CC(C3)C2C(=O)N1Nc1ccc([N+](=O)[O-])cc1[N+](=O)[O-] (stereo not given) | 0.0 | 16.0* | -4.5 | . | ? | .
COC(=O)Cn1c(=NC(=O)c2ccc(S(=O)(=O)N3CCc4ccccc4C3)cc2)sc2cc(OC)ccc21 | -7.0 | 2.9 | -2.2 | -34.2 | 23.1* | -25.3
COC(=O)c1ccc(NC(=O)CSc2nc3cccnc3n2C)cc1 | -4.8 | 2.4 | -5.6 | -3.3 | 2.5 | -1.3
CCCCCCc1cc2cc(S(=O)(=O)c3ccc(F)cc3)c(=O)oc2cc1O | 0.6 | 0.1 | 53.5* | 19.2 | 166.5* | 63.2*
COc1ccccc1C(=O)Nc1ccc2c(c1)nc1n2CCN(Cc2ccccc2)C1 | -7.1 | 16.3* | -18.3 | 0.5 | 1.8 | 2.0
O=C(COC(=O)c1nc(Cl)ccc1Cl)c1ccccc1Cl | 0.6 | 1.3 | -15.3 | . | . | .
CCc1nc(N[C@@H](Cc2c[nH]c3ccccc23)C(=O)O)c2oc3ccccc3c2n1 | 0.9 | -0.1 | -4.9 | 3.1 | 0.8 | 2.0
Cc1ccc(-n2ncc3ccccc3c2=O)cc1Cl | 4.3 | -1.4 | -2.0 | 0.0 | 3.4 | -0.2
O=C(CSCC(=O)OCC(=O)N1CCN(C(=O)c2ccco2)CC1)Nc1ccc(Cl)cc1 | . | . | -5.0 | . | . | .
CC(C)Cc1nnc(NC(=O)Cc2ccccc2[N+](=O)[O-])s1 | 4.2 | -1.1 | -5.0 | 3.5 | -3.8 | 1.8
COc1ccccc1N1CCN(C(=O)c2cc3c(=O)n4cccc(C)c4nc3s2)CC1 | -8.3 | 26.1* | -3.5 | . | 31.0* | .
COCCNC(=S)N=Nc1c(O)[nH]c2c(C)cc(C)cc12 | 10.3 | -0.9 | -5.0 | -1.0 | 156.3* | -1.4
Cc1ccc2[nH]c3ccccc3c(=O)c2c1 | -0.1 | 1.9 | 33.9* | . | 114.0* | .
CCOCCCNC(=O)C(c1ccc(Cl)cc1)N(Cc1cccs1)C(=O)c1ccccn1 (stereo not given) | 6.1 | 2.3 | -6.7 | -1.7 | -2.7 | 4.1
CCOc1cc2c3c(c1)C(C)=CC(C)(C)N3C(=O)C2=O | . | 13.3* | 2.8 | 3.1 | 0.3 | 5.8
CC(C)CC(=O)c1c[nH]c(C(=O)N2CCN(Cc3ccccc3)CC2)c1 | 1.2 | + | -7.8 | -5.1 | -0.1 | -2.8
Cc1ccc(-n2c(C)nc3c(cnn3-c3ccc(C)c(C)c3)c2=O)cc1C | -7.5 | -2.1 | -5.5 | -1.3 | 30.1* | 3.9
COC(=O)[C@]12CCCCC=C1N(CCc1ccc(OC)c(OC)c1)C(=O)[C@H](CC(=O)NCc1ccc(C)o1)C2 | . | . | -3.8 | . | . | .
CCOC(=O)C(NC(=O)Nc1ccc(F)cc1F)(Oc1ccccc1)C(F)(F)F (stereo not given) | 4.0 | -1.8 | -9.5 | -0.6 | 1.0 | -9.0
Cc1c(C(=O)Nc2ccc(F)cc2)sc2ncn(CC(=O)N3CCCCC3)c(=O)c12 | 5.9 | -1.5 | -6.6 | . | 0.0 | .
Cc1ccc(C(=O)NCC(=O)N2CCN(c3ncccn3)CC2)s1 | -4.6 | 17.5* | -4.8 | 3.0 | 5.8 | -0.2

Source: PubChem
